Measurements from ChEMBL document CHEMBL1137958, “2('),3(')-didehydro-2('),3(')-dideoxynucleosides are degraded to furfuryl alcohol under acidic conditions” (Bioorg Med Chem Lett, 2004).

Tests used:
[1] = tested on: Vero; assay: Cytotoxicity was determined in Vero cells, relative to RVT; type: functional, cell-based; details: Chlorocebus sabaeus
[2] = Cytotoxicity was determined in PBM cells, relative to RVT; type: functional, cell-based; details: Homo sapiens, PBMC
[3] = tested on: CCRF-CEM; assay: Cytotoxicity was determined in CEM cells, relative to RVT; type: functional, cell-based; details: Homo sapiens
[4] = The anti-HIV-1 activity was assayed in activated human peripheral blood mononuclear (PBM) cells, relative to RVT; type: functional
[5] = Estimated half-life at 20 degree C in 0.05 M pH 2 NaH2PO4 buffer; type: ADME; details: phosphate buffer
In short: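 About 1 mg of nucleoside was dissolved in 0.05 M NaH2PO4 (pH 2.0) and stirred at ambient temperature for 24 h. Samples taken at 1 and 24 h were analysed by reverse-phase C18 HPLC, eluting with a gradient of 0.05 M triethylammonium bicarbonate to 70% acetonitrile. Half-life was estimated from the HPLC data, and TLC was run at 24 h.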

Compound | IC50 [1] [µM] | IC50 [2] [µM] | IC50 [3] [µM] | EC50 [4] [µM] | EC90 [4] [µM] | half-life [5] [min]
Nc1nc(=O)[nH]cc1F [FLUCYTOSINE] | > 100 | ≥ 100 | > 100 |  |  | 
Cc1cn([C@H]2C[C@H](N=[N+]=[N-])[C@@H](CO)O2)c(=O)[nH]c1=O [ZIDOVUDINE] |  | > 100 |  | 0.002 | 0.02 | 
Nc1nc(O)c2ncn(C3C=CC(CO)O3)c2n1 (centres undefined) |  |  |  |  |  | < 2
Nc1nc2[nH]cnc2c(=O)[nH]1 [GUANINE] | 54.9 | > 100 | 64.3 |  |  | 
Cc1c[nH]c(=O)[nH]c1=O [THYMINE] | > 100 | > 100 | > 100 |  |  | 
Nc1nc(=O)n([C@@H]2C=C[C@H](CO)O2)cc1F [ELVUCITABINE] | > 100 | > 100 | > 100 | 0.067 | 1.9 | 45
Cc1cn([C@H]2C=C[C@@H](CO)O2)c(=O)[nH]c1=O [STAVUDINE] |  |  |  |  |  | 50000
Nc1nc(NC2CC2)c2ncn(C3C=CC(CO)O3)c2n1 (centres undefined) |  |  |  |  |  | 41
OCc1ccco1 [FURFURYL ALCOHOL] | > 100 | > 100 | > 100 | > 100 | > 100 | 
C[C@@H]1C[C@@H]([C@H](O)CC2CC(=O)NC(=O)C2)C(=O)[C@@H](C)C1 [CYCLOHEXIMIDE] | 0.53 | 0.46 | 0.08 |  |  | 
